pKi: −log10 of the molar value.
Columns and labels:
[1] = Lipophilicity, log P by HPLC method; details: octanol/water
[2] = Chemical stability in 0.01 mM phosphate buffered saline assessed as purity of parent compound after 1 hr by HPLC analysis; type: physicochemical; details: read-out: Activity
Summary of the method: (§1)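 Test compound incubated in phosphate buffered saline at 37 °C. Parent compound decomposition followed over time by HPLC.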

[3] = Chemical stability in 0.01 mM phosphate buffered saline assessed as purity of parent compound after 2 hrs by HPLC analysis; type: physicochemical; details: read-out: Activity
Summary of the method: as §1

[4] = Chemical stability in 0.01 mM phosphate buffered saline assessed as purity of parent compound after 4 hrs by HPLC analysis; type: physicochemical; details: read-out: Activity
Summary of the method: as §1

[5] = Chemical stability in 0.01 mM phosphate buffered saline assessed as purity of parent compound after 6 hrs by HPLC analysis; type: physicochemical; details: read-out: Activity
Summary of the method: as §1

[6] = Chemical stability in 0.01 mM phosphate buffered saline assessed as purity of parent compound after 24 hrs by HPLC analysis; type: physicochemical; details: read-out: Activity
Summary of the method: as §1

[7] = target: Translocator protein (Rattus norvegicus, UniProt P16257); experiment: Displacement of [3H]PK11195 from TSPO in Sprague-Dawley rat brain homogenates by liquid scintillation counting; type: tissue-based
Sequence of Translocator protein (P16257 whole entry, looked up): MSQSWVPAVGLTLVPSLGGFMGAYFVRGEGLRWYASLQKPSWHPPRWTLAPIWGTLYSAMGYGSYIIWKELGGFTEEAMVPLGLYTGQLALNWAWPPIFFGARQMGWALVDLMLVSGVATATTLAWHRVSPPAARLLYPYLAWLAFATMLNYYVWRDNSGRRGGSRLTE

logP [1] | pKi [7] | Compound | also measured
3.85 |  | CCC(C)N(C)C(=O)c1cc2ccccc2c(-c2ccccc2Cl)n1 (configuration not stated) [PK-11195] | 
 |  | CCN(CC)C(=O)c1nc2ccccc2c(-c2ccccc2)c1CI | remaining at 1 h [2]: 96%; remaining at 2 h [3]: 96%; remaining at 4 h [4]: 94%; remaining at 6 h [5]: 94%; remaining at 24 h [6]: 79%
5.16 | < 6.00 | CN(Cc1cccc(I)c1)C(=O)c1cc(-c2ccc(F)cc2)c2ccccc2n1 | 
5.12 | < 6.00 | Cc1c(C(=O)N(C)Cc2ccc(I)cc2)nc2ccccc2c1-c1ccccc1 | 
5.41 | 6.39 | CN(CCc1ccccc1)C(=O)c1nc2ccccc2c(-c2ccccc2)c1CI | 

Source: ChEMBL document CHEMBL1159094, “New iodinated quinoline-2-carboxamides for SPECT imaging of the translocator protein” (Bioorg Med Chem Lett, 2010)
